From article PMC9939322 (Acta Pharmaceutica Sinica. B, 2022)
Ends that are not written are not given here.

Tested on: mice with DSS-induced acute colitis
Assay: Treatment of DSS-induced acute colitis in mice
Format: in vivo, C57BL/6 J mice
Conditions: oral, daily, 7 days; Ac2-26 95.2 μg/kg; ATTN 35 mg/kg
Procedure, shortened: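 Acute colitis induced in C57BL/6 J mice by 3% (w/v) DSS in drinking water for 7 days. Colitis mice were randomized into 4 groups and dosed daily by oral gavage with one of: saline, free peptide, peptide-free carrier nanoparticles (35 mg/kg), or peptide-loaded nanoparticles (35 mg/kg). Peptide dose was 95.2 μg/kg in every peptide-containing formulation.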

Ac2-26: pro-resolving peptide Ac2-26, synthesized by ChinaPeptides Co., Ltd. (Ac-AMVSEFLKQAWFIENEEQEYVQTVK; UniProt P04083 2-26, looked up, fragment)
depletion of goblet cells (PAS staining): no beneficial effects
